pIC50: −log10 of the molar value.
Tests used:
[1] = molecular target: T1, Growth factor receptor-bound protein 2 (Homo sapiens, UniProt P62993); assay: Inhibition of Grb2-SH2 domain binding to phospho-EGF receptor intracellular C-terminal domain; format: biochemical
Summary of the method: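 Phosphorylated MBP-EGFR C-terminal domain (residues 976–1210, expressed in E. coli) is immobilized on plates and incubated with GST/Grb2-SH2 in the presence of phosphopeptide or buffer. Bound SH2 is detected with rabbit anti-GST and HRP anti-rabbit antibody, using TMB substrate read at 655 nm. Inhibition is the % absorbance reduction versus no inhibitor; IC50 comes from nonlinear regression.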

[2] = molecular target: T1, Growth factor receptor-bound protein 2; assay: Inhibition of Grb2 SH2 domain binding to biotinylated phosphopeptide
Summary of the method: (§1)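 Competition ELISA. Biotinylated phosphopeptide (10 ng/mL in 50 mM Tris, pH 7.5) is captured overnight at 4 °C on streptavidin-coated plates. Wells then receive GST-SH2 fusion (Grb2 3.2 ng/mL, Lck 3.2 ng/mL, p85 N-terminal 0.7 ng/mL) with varying unlabeled peptide or buffer, in TBS/0.1% Tween. Detection is rabbit anti-GST, then peroxidase anti-rabbit IgG with TMB. IC50 comes from nonlinear regression of % absorbance reduction.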

[3] = Inhibition of p85 SH2 domain binding to biotinylated phosphopeptide; summary of the method: as §1
[4] = molecular target: Tyrosine-protein kinase Lck (Homo sapiens, UniProt P06239); assay: Inhibition of p56lck SH2 domain binding to biotinylated phosphopeptide; summary of the method: as §1
Sequence of Tyrosine-protein kinase Lck (P06239 whole entry, the tested form may be a part): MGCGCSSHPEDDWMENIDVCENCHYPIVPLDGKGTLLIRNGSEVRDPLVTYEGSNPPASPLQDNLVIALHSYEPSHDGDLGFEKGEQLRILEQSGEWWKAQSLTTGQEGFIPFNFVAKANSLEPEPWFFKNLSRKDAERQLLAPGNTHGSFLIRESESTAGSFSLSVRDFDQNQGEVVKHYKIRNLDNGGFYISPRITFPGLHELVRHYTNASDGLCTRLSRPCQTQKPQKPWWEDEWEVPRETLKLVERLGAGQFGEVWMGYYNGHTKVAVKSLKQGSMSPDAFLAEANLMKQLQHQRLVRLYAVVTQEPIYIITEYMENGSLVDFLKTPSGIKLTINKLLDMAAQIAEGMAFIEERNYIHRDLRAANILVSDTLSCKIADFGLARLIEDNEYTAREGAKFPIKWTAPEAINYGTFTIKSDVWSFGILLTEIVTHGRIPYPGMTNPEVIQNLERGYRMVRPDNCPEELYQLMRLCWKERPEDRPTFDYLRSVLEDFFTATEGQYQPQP

T1 sequence (P62993 whole entry, the tested form may be a part): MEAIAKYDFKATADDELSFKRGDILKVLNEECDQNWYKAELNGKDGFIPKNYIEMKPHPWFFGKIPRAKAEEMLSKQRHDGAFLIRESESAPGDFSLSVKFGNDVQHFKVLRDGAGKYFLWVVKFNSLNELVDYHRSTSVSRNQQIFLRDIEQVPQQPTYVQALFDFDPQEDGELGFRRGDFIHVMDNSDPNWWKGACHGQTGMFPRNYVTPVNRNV

Compound | pIC50 [1] | pIC50 [2] | pIC50 [3] | pIC50 [4]
CCCCC(CC)CNC(=O)C[C@H](NC(=O)[C@@H](NC(=O)[C@@H](N)Cc1ccc(OP(=O)(OC(C)=O)OC(C)=O)cc1)[C@@H](C)CC)C(=O)O (stereo not given in full) | 5.80 | – | – | –
CC[C@H](C)[C@H](NC(=O)[C@@H](N)Cc1ccc(OP(=O)(OC(C)=O)OC(C)=O)cc1)C(=O)N[C@@H](CC(=O)NCCCc1cccc2ccccc12)C(=O)O | 6.48 | 6.24 | < 5.00 | < 5.00
CC[C@H](C)[C@H](NC(=O)[C@@H](N)Cc1ccc(OP(=O)(OC(C)=O)OC(C)=O)cc1)C(=O)N[C@@H](CC(N)=O)C(=O)O | 5.05 | – | – | –
CC[C@H](C)[C@H](NC(=O)[C@@H](N)Cc1ccc(OP(=O)(OC(C)=O)OC(C)=O)cc1)C(=O)N[C@@H](CC(=O)NCCCc1ccc(Cl)cc1Cl)C(=O)O | 5.82 | – | – | –
CC[C@H](C)[C@H](NC(=O)[C@@H](N)Cc1ccc(OP(=O)(OC(C)=O)OC(C)=O)cc1)C(=O)N[C@@H](CC(=O)NCCCc1ccccc1)C(=O)O | 5.64 | – | – | –
CC[C@H](C)[C@H](NC(=O)[C@@H](N)Cc1ccc(OP(=O)(OC(C)=O)OC(C)=O)cc1)C(=O)N[C@@H](CC(=O)NCCC(C)C)C(=O)O | 5.51 | – | – | –
CC[C@H](C)[C@H](NC(=O)[C@@H](N)Cc1ccc(OP(=O)(OC(C)=O)OC(C)=O)cc1)C(=O)N[C@@H](CC(=O)NCC(C)C)C(=O)O | 5.49 | – | – | –

Reference: ChEMBL document CHEMBL1131080, “Structure-based design and synthesis of high affinity tripeptide ligands of the Grb2-SH2 domain” (J Med Chem, 1998)
